Assay results as given in ChEMBL document CHEMBL1137290, “Design, synthesis, and biological evaluation of a new class of small molecule peptide mimetics targeting the melanocortin receptors” (Bioorg Med Chem Lett, 2006).

What was measured:
[1] = molecular target: T1, Melanocyte-stimulating hormone receptor (Homo sapiens, UniProt Q01726); test: Displacement of [125I]NDP-alpha-MSH from human MC1R expressed in HEK293 cells; type: cell-based
Target sequence in this assay (Q01726 whole entry): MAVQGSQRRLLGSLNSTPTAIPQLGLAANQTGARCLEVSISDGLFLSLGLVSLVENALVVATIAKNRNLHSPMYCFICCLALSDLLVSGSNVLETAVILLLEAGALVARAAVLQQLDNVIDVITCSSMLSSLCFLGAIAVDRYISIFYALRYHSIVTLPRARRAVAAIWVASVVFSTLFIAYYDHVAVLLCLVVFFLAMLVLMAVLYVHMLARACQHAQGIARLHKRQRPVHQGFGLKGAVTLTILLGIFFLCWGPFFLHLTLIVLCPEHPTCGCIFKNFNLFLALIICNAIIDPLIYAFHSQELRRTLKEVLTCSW

Melanocortin receptor 3 [2] = molecular target: T2, Melanocortin receptor 3 (Homo sapiens, UniProt P41968); test: Displacement of [125I]NDP-alpha-MSH from human MC3R expressed in HEK293 cells; type: cell-based
Melanocortin receptor 4 [3] = molecular target: T3, Melanocortin receptor 4 (Homo sapiens, UniProt P32245); test: Displacement of [125I]NDP-alpha-MSH from human MC4R expressed in HEK293 cells; type: cell-based
Melanocortin receptor 5 [4] = molecular target: T4, Melanocortin receptor 5 (Homo sapiens, UniProt P33032); test: Displacement of [125I]NDP-alpha-MSH from human MC5R expressed in HEK293 cells; type: cell-based
[5] = molecular target: T1, Melanocyte-stimulating hormone receptor; test: Displacement of [125I]NDP-alpha-MSH from human MC1R expressed in HEK293 cells relative to MT-II; type: cell-based
Target sequence in this assay (Q01726 whole entry, looked up): as the sequence (Q01726 whole entry) above

[6] = molecular target: T1, Melanocyte-stimulating hormone receptor; test: Activity at human MC1R expressed in HEK293 cells assessed by measuring intracellular cAMP accumulation; type: functional, cell-based
Summary of the method: (§1)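 Whole HEK293 cells expressing the human melanocortin receptor were incubated with ligand, and the cAMP they produced was measured as the read-out of adenylate cyclase activation.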
Target sequence in this assay (Q01726 whole entry): as above

Melanocortin receptor 3 [7] = molecular target: T2, Melanocortin receptor 3; test: Activity at human MC3R expressed in HEK293 cells assessed by measuring intracellular cAMP accumulation; type: functional, cell-based; summary of the method: as §1
Melanocortin receptor 5 [8] = molecular target: T4, Melanocortin receptor 5; test: Activity at human MC5R expressed in HEK293 cells assessed by measuring intracellular cAMP accumulation; type: functional, cell-based; summary of the method: as §1
Melanocortin receptor 4 [9] = molecular target: T3, Melanocortin receptor 4; test: Activity at human MC4R expressed in HEK293 cells assessed by measuring intracellular cAMP accumulation; type: functional, cell-based; summary of the method: as §1
[10] = molecular target: T1, Melanocyte-stimulating hormone receptor; test: Activity at human MC1R expressed in HEK293 cells assessed as activation of adenylate cyclase; type: functional, cell-based; set-up: concentration or dose not given beside the values
Summary of the method: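 Whole HEK293 cells expressing the human melanocortin receptor were incubated with ligand, and the cAMP they produced was measured as the read-out of adenylate cyclase activation. EC50 is the concentration giving 50% of maximal intracellular cAMP accumulation.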
Target sequence in this assay (Q01726 whole entry, looked up): as the sequence (Q01726 whole entry) above

Melanocortin receptor 3 [11] = molecular target: T2, Melanocortin receptor 3; test: Activity at human MC3R expressed in HEK293 cells assessed as activation of adenylate cyclase; type: functional, cell-based; set-up: concentration or dose not given beside the values; summary of the method: as §1
Melanocortin receptor 5 [12] = molecular target: T4, Melanocortin receptor 5; test: Activity at human MC5R expressed in HEK293 cells assessed as activation of adenylate cyclase; type: functional, cell-based; set-up: concentration or dose not given beside the values; summary of the method: as §1
Melanocortin receptor 4 [13] = molecular target: T3, Melanocortin receptor 4; test: Activity at human MC4R expressed in HEK293 cells assessed as activation of adenylate cyclase; type: functional, cell-based; set-up: concentration or dose not given beside the values; summary of the method: as §1
Melanocortin receptor 5 [14] = molecular target: T4, Melanocortin receptor 5; test: Displacement of [125I]NDP-alpha-MSH from human MC5R expressed in HEK293 cells relative to MT-II; type: cell-based
Summary of the method: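 Binding efficiency was measured on whole HEK293 cells expressing hMC5R, by competition with 125I-NDP-α-MSH. It is the maximum radioligand displacement by the test compound divided by the maximum displacement caused by excess MT-II.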

T2 sequence (P41968 whole entry): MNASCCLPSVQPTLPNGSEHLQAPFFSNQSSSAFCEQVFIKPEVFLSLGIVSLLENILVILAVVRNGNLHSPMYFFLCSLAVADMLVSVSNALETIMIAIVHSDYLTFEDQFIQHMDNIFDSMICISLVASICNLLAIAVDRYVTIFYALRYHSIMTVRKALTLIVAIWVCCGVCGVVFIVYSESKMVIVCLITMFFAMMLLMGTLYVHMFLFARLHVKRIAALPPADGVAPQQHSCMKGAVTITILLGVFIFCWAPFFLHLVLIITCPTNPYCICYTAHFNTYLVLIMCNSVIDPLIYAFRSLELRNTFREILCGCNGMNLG
T4 sequence (P33032 whole entry): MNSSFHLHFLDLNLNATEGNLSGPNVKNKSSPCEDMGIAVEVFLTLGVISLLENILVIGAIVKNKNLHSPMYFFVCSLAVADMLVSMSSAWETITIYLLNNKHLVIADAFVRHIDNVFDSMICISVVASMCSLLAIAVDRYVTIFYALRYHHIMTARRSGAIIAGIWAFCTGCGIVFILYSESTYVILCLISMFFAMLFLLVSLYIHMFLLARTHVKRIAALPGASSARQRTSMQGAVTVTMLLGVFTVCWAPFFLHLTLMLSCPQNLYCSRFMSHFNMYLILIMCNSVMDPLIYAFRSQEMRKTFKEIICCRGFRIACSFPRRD
T3 sequence (P32245 whole entry): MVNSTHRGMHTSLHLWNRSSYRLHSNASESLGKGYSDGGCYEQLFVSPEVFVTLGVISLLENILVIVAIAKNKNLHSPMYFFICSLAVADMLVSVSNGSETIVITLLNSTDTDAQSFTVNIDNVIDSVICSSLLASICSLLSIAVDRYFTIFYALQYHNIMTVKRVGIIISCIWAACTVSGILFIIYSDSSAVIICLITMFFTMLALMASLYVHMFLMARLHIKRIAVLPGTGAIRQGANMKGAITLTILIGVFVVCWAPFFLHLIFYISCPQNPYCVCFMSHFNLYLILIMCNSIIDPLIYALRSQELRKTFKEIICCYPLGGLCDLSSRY

| SMILES | Activity (Melanocortin receptor 5 [14]) [%] | IC50 [1] [µM] | IC50 (Melanocortin receptor 3 [2]) [µM] | IC50 (Melanocortin receptor 4 [3]) [µM] | IC50 (Melanocortin receptor 5 [4]) [µM] | Activity [5] [%] | EC50 [6] [µM] | EC50 (Melanocortin receptor 3 [7]) [µM] | EC50 (Melanocortin receptor 5 [8]) [µM] | EC50 (Melanocortin receptor 4 [9]) [µM] | Activity [10] [%] | Activity (Melanocortin receptor 3 [11]) [%] | Activity (Melanocortin receptor 5 [12]) [%] | Activity (Melanocortin receptor 4 [13]) [%] |
| --- | --- | --- | --- | --- | --- | --- | --- | --- | --- | --- | --- | --- | --- | --- |
| O=C(Cc1ccccc1)N1C[C@@H]2CCCN2C[C@H]1Cc1ccccc1 |  | 0.0013 | 0.005 | 0.0012 | > 10 | 90 | > 10 | > 10 | > 10 | > 10 | 0 | 0 | 0 | 0 |
| O=C(Cc1ccccc1)N1C[C@@H]2CCCN2C[C@@H]1Cc1ccccc1 |  | 0.0022 | 0.35 | > 10 | > 10 | 80 | > 10 | > 10 | > 10 | 0.0027 | 0 | 0 | 0 | 30 |
| NC(N)=NCCC[C@H](NC(=O)CCc1c[nH]c2ccccc12)C(=O)N1C[C@@H]2CCCN2C[C@@H]1Cc1ccccc1 |  | > 10 | > 10 | > 10 | 0.0001 |  | > 10 | > 10 | > 10 | > 10 |  |  |  |  |
| O=C(CCc1c[nH]c2ccccc12)N1C[C@@H]2CCCN2C[C@H]1Cc1ccccc1 |  | 0.004 | 0.0012 | > 10 | > 10 | 50 | > 10 | > 10 | > 10 | > 10 | 0 | 0 | 0 | 0 |
| O=C(CCc1c[nH]c2ccccc12)N1C[C@@H]2CCCN2C[C@@H]1Cc1ccccc1 | 50 | > 10 | > 10 | > 10 | 0.0008 |  | > 10 | > 10 | > 10 | > 10 | 0 | 0 | 0 | 0 |

More lines, main results first:

| Activity (Melanocortin receptor 5 [14]) [%] | SMILES | IC50 [1] [µM] | IC50 (Melanocortin receptor 3 [2]) [µM] | IC50 (Melanocortin receptor 4 [3]) [µM] | IC50 (Melanocortin receptor 5 [4]) [µM] | Activity [5] [%] | EC50 [6] [µM] | EC50 (Melanocortin receptor 3 [7]) [µM] | EC50 (Melanocortin receptor 5 [8]) [µM] | EC50 (Melanocortin receptor 4 [9]) [µM] | Activity [10] [%] | Activity (Melanocortin receptor 3 [11]) [%] | Activity (Melanocortin receptor 5 [12]) [%] | Activity (Melanocortin receptor 4 [13]) [%] |
| --- | --- | --- | --- | --- | --- | --- | --- | --- | --- | --- | --- | --- | --- | --- |
| 60 | N=C(N)NCCC[C@H](NC(=O)CCc1c[nH]c2ccccc12)C(=O)N1C[C@@H]2CCCN2C[C@@H]1Cc1ccccc1 |  |  |  |  |  |  |  |  |  | 20 | 0 | 0 | 0 |
| 50 | O=C(CCC(=O)N1C[C@@H]2CCCN2C[C@@H]1Cc1ccccc1)NCCc1c[nH]c2ccccc12 | > 10 | > 10 | > 10 | 0.0005 |  | > 10 | > 10 | > 10 | > 10 | 0 | 0 | 0 | 0 |
| 65 | O=C(CCc1c[nH]c2ccccc12)NCCCCCC(=O)N1C[C@@H]2CCCN2C[C@@H]1Cc1ccccc1 | > 10 | > 10 | > 10 | 0.0004 |  | > 10 | > 10 | > 10 | > 10 | 0 | 0 | 0 | 0 |
| 60 | O=C(CCC(=O)N1C[C@@H]2CCCN2C[C@H]1Cc1ccccc1)NCCc1c[nH]c2ccccc12 | > 10 | > 10 | > 10 | 0.0001 |  | > 10 | > 10 | > 10 | > 10 | 0 | 0 | 0 | 0 |
